Measured values: ChEMBL document CHEMBL2057201, “New CD1d agonists: synthesis and biological activity of 6″-triazole-substituted α-galactosyl ceramides” (Bioorg Med Chem Lett, 2012)
Activity calls are given as the source filed them. The rule behind the calls is not given here.

How the values were obtained:
iNKT = assay: Immunomodulatory activity in mouse iNKT DN3A4-1.2 cells assessed as stimulation of IL2 production after 24 hrs by ELISA
Mus musculus [1] = assay: Immunomodulatory activity in ip dosed C57BL/6 mouse assessed as stimulation of IFNgamma production after 24 hrs; format: functional, organism-based
Outline: (§1)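 C57BL/6 mice received the glycolipids by intraperitoneal injection. Cytokines were measured in serum: IL-4 at 2 h and IFN-γ at 24 h after injection.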

Mus musculus [2] = assay: Immunomodulatory activity in ip dosed C57BL/6 mouse assessed as stimulation of IFNgamma production after 24 hrs
Mus musculus [3] = assay: Immunomodulatory activity in ip dosed C57BL/6 mouse assessed as stimulation of IL4 production after 2 hrs; format: functional, organism-based
Outline: as §1

Mus musculus [4] = assay: Immunomodulatory activity in ip dosed C57BL/6 mouse assessed as stimulation of IL4 production after 2 hrs

Compound	Activity (iNKT)	Activity (Mus musculus [1])	Activity (Mus musculus [2])	Activity (Mus musculus [3])	Activity (Mus musculus [4])
CCCCCCCCCCCCCCCCCCCCCCCCCC(=O)N[C@@H](CO[C@H]1O[C@H](Cn2nnc(-c3ccccc3)c2-c2ccccc2)[C@H](O)[C@H](O)[C@H]1O)[C@H](O)[C@H](O)CCCCCCCCCCCCCC	Active				
CCCCCCCCCCCCCCCCCCCCCCCCCC(=O)N[C@@H](CO[C@H]1O[C@H](Cn2cc(-c3ccccc3)nn2)[C@H](O)[C@H](O)[C@H]1O)[C@H](O)[C@H](O)CCCCCCCCCCCCCC	Active				
CCCCCCCCCCCCCCCCCCCCCCCCCC(=O)N[C@@H](CO[C@H]1O[C@H](CN=[N+]=[N-])[C@H](O)[C@H](O)[C@H]1O)[C@H](O)[C@H](O)CCCCCCCCCCCCCC	Active	Active	Active		
CCCCCCCCCCCCCCCCCCCCCCCCCC(=O)N[C@@H](CO[C@H]1O[C@H](Cn2cc(CCCCCCCCCCCC)nn2)[C@H](O)[C@H](O)[C@H]1O)[C@H](O)[C@H](O)CCCCCCCCCCCCCC		Active	Active	Active	Active
CCCCCCCCCCCCCCCCCCCCCCCCCC(=O)N[C@@H](CO[C@H]1O[C@H](Cn2nnc3ccccc32)[C@H](O)[C@H](O)[C@H]1O)[C@H](O)[C@H](O)CCCCCCCCCCCCCC	Active				
CCCCCCCCCCCCCCCCCCCCCCCCCC(=O)N[C@@H](CO[C@H]1O[C@H](Cn2nncc2-c2ccccc2)[C@H](O)[C@H](O)[C@H]1O)[C@H](O)[C@H](O)CCCCCCCCCCCCCC	Active			Active	Active
CCCCCCCCCCCCCCCCCCCCCCCCCC(=O)N[C@@H](CO[C@H]1O[C@H](Cn2cc(COCCOCCOCCOCCOCCOCCOCCOCCOC)nn2)[C@H](O)[C@H](O)[C@H]1O)[C@H](O)[C@H](O)CCCCCCCCCCCCCC	Active	Active	Active	Active	Active
CCCCCCCCCCCCCCCCCCCCCCCCCC(=O)N[C@@H](CO[C@H]1O[C@H](Cn2cc(CCCCCCCC)nn2)[C@H](O)[C@H](O)[C@H]1O)[C@H](O)[C@H](O)CCCCCCCCCCCCCC	Active	Active	Active	Active	Active
